Screening data as filed in PubChem.
HTRA1 inhibitor = HTRA1 serine protease inhibitors, primary screen, biochemical, fluorescence polarization, HTS; Q92743; recombinant HTRA1, FP-rhodamine activity-based probe; inhibition, % at 5.96 µM; 0.5% of 340,000 active; AID 504803, 2011; in the data active = inhibition above about 36%;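 also: 0% = enzyme with DMSO and 100% = wells lacking enzyme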
TCR CD3 inh = inhibitors of human TCR-CD3 interaction, primary screen, biochemical, fluorescence, TAMRA-labeled TCR probe; 0.37% of 360,000 active; inhibition, % at 9.4 µM; AID 651800, 2012; T-cell receptor (TCR);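 also: recombinant mutant TCR 2C K166C tagged with TAMRA read by polarization; 0% = receptor in buffer alone and 100% = receptor with positive control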
SIAE inh = human SIAE inhibitors, primary screen, biochemical, fluorescence polarization, FP-Rh probe, 1536-well HTS | inhibition, % at 9.66 µM | AID 1053197, 2014 | 0.69% of 370,000 active | Sialate O-acetylesterase (Homo sapiens), Q9HAT2 | SIAE FP-Rh probe binding;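 active = inhibition above a cutoff: mean of compounds within the control limits plus 3 SD of those, cut at about 17% in these data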;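 also: 0% = plate median of compound wells and 100% = probe without SIAE protein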
Target sequence (Q9HAT2 whole entry, looked up): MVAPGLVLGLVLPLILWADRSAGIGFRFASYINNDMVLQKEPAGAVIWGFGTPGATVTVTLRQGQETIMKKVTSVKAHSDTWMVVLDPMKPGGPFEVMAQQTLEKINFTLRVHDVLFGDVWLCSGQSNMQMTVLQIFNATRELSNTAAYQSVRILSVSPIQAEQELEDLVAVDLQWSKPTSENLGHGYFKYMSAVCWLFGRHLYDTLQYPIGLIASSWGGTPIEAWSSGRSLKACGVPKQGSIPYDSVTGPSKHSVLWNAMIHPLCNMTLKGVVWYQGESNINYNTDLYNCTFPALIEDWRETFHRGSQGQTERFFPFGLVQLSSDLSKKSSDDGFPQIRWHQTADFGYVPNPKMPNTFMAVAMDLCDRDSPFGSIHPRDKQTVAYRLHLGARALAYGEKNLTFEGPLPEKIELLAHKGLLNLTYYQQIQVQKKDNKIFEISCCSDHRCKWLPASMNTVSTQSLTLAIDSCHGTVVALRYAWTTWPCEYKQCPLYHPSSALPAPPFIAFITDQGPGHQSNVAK
mABHD4 FP = ABHD4 inhibitors, primary screen, biochemical, fluorescence polarization, mouse. (Lyso)-N-acylphosphatidylethanolamine lipase (Mus musculus), Q8VD66. purified mABHD4, FP-Rh probe fluorescence polarization. inhibition, % at 8.92 µM. 0.54% of 370,000 active. AID 720543, 2013;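 active = inhibition exceeding the mean over every tested compound plus 3 SD, cut at about 30% in these data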;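 also: 0% = plate median of compound wells and 100% = S159A mutant with DMSO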
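Assay system: wild-type mouse ABHD4 protein; compound: single nominal dose of 8.92 µM, 0.89% DMSO final; schedule: 45 min + 60 min at 25 °C; measured by: FP readout, ex 525 nm / em 598 nm; evaluation: % inhibition of FP-Rh probe binding versus controls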
pPAFAH inh = pPAFAH enzyme inhibitors, primary screen, biochemical, fluorescence polarization, human | 1.5% of 330,000 active | Platelet-activating factor acetylhydrolase (Homo sapiens), Q13093 | inhibition, % at 3.39 µM | recombinant pPAFAH, FP-rhodamine probe fluorescence polarization;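 active = inhibition above the mean inhibition across the screen plus 3 SD, cut at about 25% in these data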;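 also: inhibitors block binding of the rhodamine activity-based probe so polarization drops; 0% = enzyme with DMSO and 100% = wells lacking pPAFAH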
HTRA1 conf = HTRA1 protease inhibitors, retest, confirmation, biochemical, fluorescence polarization. shares compounds with HTRA1 inhibitor. recombinant HTRA1, FP-rhodamine activity-based probe. inhibition, % at 5.96 µM. 66% of 1,600 active. AID 540248, 2011;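 active = mean inhibition over three repeats above a set limit taken from the earlier primary screen, cut at about 37% in these data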;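 also: 0% = HTRA1 with DMSO and 100% = wells lacking HTRA1; inhibitors block probe binding so polarization drops and inhibition rises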
BSA probe FL = compounds interfering with TAMRA-BSA probe, counter-screen for TCR-CD3 interaction inhibitor project, biochemical, fluorescence, TAMRA-labeled BSA. TAMRA-labeled BSA probe fluorescence counterscreen. shares compounds with TCR CD3 inh. inhibition, % at 9.4 µM. 10% of 1,200 active. AID 652035, 2013; in the data active = inhibition above about 23%;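 also: 0% = buffer low control and 100% = reference high control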
TCR-CD3 inh conf = TCR-CD3 interaction inhibitors, retest, confirmation, biochemical, fluorescence, TAMRA-labeled TCR probe. shares compounds with TCR CD3 inh. TAMRA-labeled TCR probe fluorescence binding assay. inhibition, % at 9.4 µM. 48% of 1,200 active
ABHD4 confirm = ABHD4 inhibitors, retest, confirmation, biochemical, fluorescence polarization, mouse; 55% of 1,800 active; purified mABHD4, FP-Rh probe fluorescence polarization; inhibition, % at 8.92 µM; shares compounds with mABHD4 FP;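 active = mean inhibition across replicates above the hit cutoff set in the primary screen, cut at about 30% in these data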;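 also: 0% = wild-type ABHD4 with DMSO and 100% = catalytically dead S159A mutant with DMSO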
An asterisk follows results filed as active. Compounds with a hit are over-represented: about 2.3% of the library has one in this group of screens. Rule as the data show it, unless noted: active = inhibition above about 19%; inactive = the rest.

How did CN(Cc1cn(Cc2cccc(C(F)(F)F)c2)nn1)C1CN(Cc2cn(Cc3cccc(C(F)(F)F)c3)nn2)S(=O)(=O)C1 (stereo not drawn) do in these assays?
TCR CD3 inh: 4; SIAE inh: -4; mABHD4 FP: -1

Results for Cc1cc2nc(/C=C/c3nc4cc(C)c(C)cc4[nH]3)[nH]c2cc1C ?
HTRA1 inhibitor: 0; TCR CD3 inh: -1; SIAE inh: -4; mABHD4 FP: -1; pPAFAH inh: -3

How did COC(=O)C1CN(Cc2ccc(OC)cc2)CCS(=O)(=O)N1Cc1ccc(F)cc1 (stereo not drawn) do in these assays?
SIAE inh: 4; mABHD4 FP: -1

How did Oc1ccc(-c2csc(-c3cccnc3)n2)cc1O do in these assays?
HTRA1 inhibitor: 37*; TCR CD3 inh: 22*; SIAE inh: -4; mABHD4 FP: 11; pPAFAH inh: 24; HTRA1 conf: 47*; BSA probe FL: -8; TCR-CD3 inh conf: 16

What do the screens show for `COc1ccc(C2OC34CCCCC3C(C#N)(C#N)C2(C#N)C(=N)O4)cc1` (stereo not drawn)?
HTRA1 inhibitor: 36*; TCR CD3 inh: 27*; SIAE inh: 13; mABHD4 FP: 34*; pPAFAH inh: 16; HTRA1 conf: 43*; BSA probe FL: 65*; TCR-CD3 inh conf: 44*; ABHD4 confirm: 52*

How did O=C(c1ccccc1)c1ccc(O)c(O)c1O do in these assays?
HTRA1 inhibitor: 68*; TCR CD3 inh: 16; SIAE inh: 10; mABHD4 FP: 39*; HTRA1 conf: 79*; ABHD4 confirm: 19

What do the screens show for `C=CCN1C(=O)[C@H](CC(=O)NCc2cccc3ccccc23)[C@@]2(C(=O)OCC)CCCC=C12`?
SIAE inh: -2; mABHD4 FP: -3

What do the screens show for `Cc1cccc(N=NC(=S)NNc2cccc(C)c2)c1`?
HTRA1 inhibitor: 36*; TCR CD3 inh: 1; SIAE inh: 6; mABHD4 FP: 32*; HTRA1 conf: 45*; ABHD4 confirm: 58*

What do the screens show for `Cc1[nH]n(-c2ccccc2)c(=O)c1N=Nc1ccccc1O`?
HTRA1 inhibitor: 43*; TCR CD3 inh: 28*; SIAE inh: -6; mABHD4 FP: -53; HTRA1 conf: 31; BSA probe FL: -4; TCR-CD3 inh conf: 20*

How did CC1(C)CC(=O)C(C=Nc2ccc(C(=O)c3ccccc3)cc2N=CC2=C(O)CC(C)(C)CC2=O)=C(O)C1 do in these assays?
HTRA1 inhibitor: 41*; TCR CD3 inh: -8; SIAE inh: -9; mABHD4 FP: 30*; pPAFAH inh: 9; HTRA1 conf: 15; ABHD4 confirm: 8

How did CC1(C)CNc2cc(N)ccc2S1 do in these assays?
HTRA1 inhibitor: 72*; TCR CD3 inh: 0; SIAE inh: 6; mABHD4 FP: 38*; pPAFAH inh: 14; HTRA1 conf: 13; ABHD4 confirm: 40*

Results for CNCc1ccccc1Sc1ccc(O)c(O)c1 ?
HTRA1 inhibitor: 62*; TCR CD3 inh: 11; SIAE inh: 10; mABHD4 FP: 35*; pPAFAH inh: 20; HTRA1 conf: 57*; ABHD4 confirm: 50*

How did O=C(NNC(=O)c1cc(Cl)ccc1O)c1ccc(NS(=O)(=O)c2cccs2)cc1 do in these assays?
HTRA1 inhibitor: 27; TCR CD3 inh: 24*; SIAE inh: 12; mABHD4 FP: 1; pPAFAH inh: 12; BSA probe FL: -17; TCR-CD3 inh conf: 17

What do the screens show for `COC(=O)C12C=C3CC(C4CC4)=C3C(=O)N1Cc1[nH]c3ccccc3c1C2` (stereo not drawn)?
SIAE inh: -1; mABHD4 FP: 4

How did Clc1cccc(Cl)c1C1Nc2cccc3cccc(c23)N1 do in these assays?
HTRA1 inhibitor: 70*; TCR CD3 inh: 6; SIAE inh: 16; mABHD4 FP: 72*; pPAFAH inh: 24; HTRA1 conf: 26; ABHD4 confirm: 48*

Results for Cc1c2ccccc2nc2c(F)c(NC(C)C)c(F)c(F)c12 ?
HTRA1 inhibitor: 57*; TCR CD3 inh: -3; SIAE inh: 15; mABHD4 FP: 47*; pPAFAH inh: 16; HTRA1 conf: 26; ABHD4 confirm: 27

Results for COc1cc2c(cc1Cl)/C(=C\CCN(C)C)c1ccccc1S2 ?
HTRA1 inhibitor: -9; TCR CD3 inh: -4; SIAE inh: 4; mABHD4 FP: 20; pPAFAH inh: 3

What do the screens show for `CC(=O)CC[C@@H]1CC[C@]2(CCCN(C(=O)c3ccccc3)C2)O1`?
SIAE inh: -4; mABHD4 FP: 0

Results for O=C1c2ccccc2C(=O)c2c1cccc2N1CCCC1 ?
HTRA1 inhibitor: 45*; TCR CD3 inh: -22; SIAE inh: 0; mABHD4 FP: 33*; pPAFAH inh: 20; HTRA1 conf: 49*; ABHD4 confirm: 57*

How did CCOc1ccccc1N1C(=O)CC(Nc2ccc(N3CCOCC3)cc2)C1=O (stereo not drawn) do in these assays?
HTRA1 inhibitor: 44*; TCR CD3 inh: 6; SIAE inh: 9; mABHD4 FP: 46*; pPAFAH inh: 17; HTRA1 conf: 14; ABHD4 confirm: 9

Results for O=C(NC1=NC2(C=C3CCCCC3n3c(=O)n(-c4ccccc4)c(=O)n32)CN1CC1CC1)c1ccccc1 (stereo not drawn) ?
SIAE inh: 3; mABHD4 FP: -3

How did COc1ccccc1N1CCN(CC(O)COc2ccc(C)cc2C)CC1 (stereo not drawn) do in these assays?
HTRA1 inhibitor: 1; TCR CD3 inh: -3; SIAE inh: -5; mABHD4 FP: 8; pPAFAH inh: -1
